Assay results from ChEMBL document CHEMBL4837211, “Adamantane derivatives as potential inhibitors of p37 major envelope protein and poxvirus reproduction. Design, synthesis and antiviral activity” (Eur J Med Chem, 2021).

Assays:
[1] = system: Vero; experiment: (§1) Cytotoxicity against African green monkey Vero cells assessed as reduction in cell viability by neutral red dye based colorimetric analysis; details: chlorocebus sabaeus, vero
Outline: (§2)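 Vero monolayers are grown in DMEM with 5% FBS, gentamicin and amphotericin B, and assayed in the same medium with 2% serum. Each compound is tested as 8 three-fold dilutions, starting at 1, 10 or 100 µg/ml, added before 1000 pfu/well virus. After 4 days, neutral red is added for 1.5 h, cells are washed and lysed, and OD is read. CC50 and IC50 are derived from OD values.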

[2] = system: p37 (Ectromelia virus K1); experiment: Selectivity index, ratio of CC50 for African green monkey Vero cells to IC50 for inhibition of p37 in Ectromelia virus K1 infected in African green monkey Vero cells; type: toxicity; details: read-out: Ratio CC50/IC50
[3] = as §1; details: chlorocebus sabaeus, Vero cells; outline: as §2
[4] = cells; type: cell-based; details: Ectromelia virus, Vero, 96 h
[5] = cells; type: cell-based; details: Cowpox virus, Vero, 96 h
[6] = system: p37 (Vaccinia virus Copenhagen); experiment: Selectivity index, ratio of CC50 for African green monkey Vero cells to IC50 for inhibition of p37 in Vaccinia virus Copenhagen infected in African green monkey Vero cells; type: toxicity; details: read-out: Ratio CC50/IC50
[7] = system: p37 (Cowpox virus Grishak); experiment: Selectivity index, ratio of CC50 for African green monkey Vero cells to IC50 for inhibition of p37 in Cowpox virus Grishak infected in African green monkey Vero cells; type: toxicity; details: read-out: Ratio CC50/IC50

Question: With CC12CC3CC(C)(C1)CC(NC(=O)c1ccc(C(F)(F)F)cc1)(C3)C2 as the compound, how does the CC50 [1] read?
Answer: 20.5 µM

Question: For O=C(NNC(=O)C12CC3CC(CC(C3)C1)C2)c1ccc(C(F)(F)F)cc1, which selectivity ratio [2] is on record?
Answer: > 273

Question: What about the CC50 [3] of the same compound?
Answer: > 273 µM

Question: What about the IC50 [4] of the same compound?
Answer: 1 µM

Question: And the IC50 [5]?
Answer: 4.77 µM

Question: What about the selectivity ratio [6] of the same compound?
Answer: > 255

Question: What about the selectivity ratio [7] of the same compound?
Answer: > 57

Question: What does the source list for O=C(NNC1C2CC3CC1CC(Cl)(C3)C2)c1ccc(C(F)(F)F)cc1 (stereo not drawn)?
Answer: selectivity ratio [2]: 27.5; CC50 [3]: ~215 µM; IC50 [4]: 7.8 µM; IC50 [5]: 10.4 µM; selectivity ratio [6]: 61; selectivity ratio [7]: 20.7

Question: With O=C(NNC12CC3CC(CC(C3)C1)C2)c1ccc(C(F)(F)F)cc1 as the compound, how does the CC50 [3] read?
Answer: 2.8 µM

Question: Which selectivity ratio [2] does the source give for C/C(=N\NC(=O)c1ccc(C(F)(F)F)cc1)C12CC3CC(CC(C3)C1)C2 here?
Answer: > 25

Question: And the CC50 [1]?
Answer: > 274 µM

Question: What about the IC50 [4] of the same compound?
Answer: 10.9 µM

Question: What about the IC50 [5] of the same compound?
Answer: 11.9 µM

Question: And the selectivity ratio [6]?
Answer: > 26

Question: And the selectivity ratio [7]?
Answer: > 23

Question: For CC12CC3CC(C1)CC(NC(=O)c1ccc(C(F)(F)F)cc1)(C3)C2, which selectivity ratio [2] is on record?
Answer: > 72

Question: What about the CC50 [1] of the same compound?
Answer: > 296 µM

Question: And the IC50 [4]?
Answer: 4.1 µM

Question: And the IC50 [5]?
Answer: 15.6 µM

Question: And the selectivity ratio [6]?
Answer: > 33

Question: And the selectivity ratio [7]?
Answer: > 19

Question: Which selectivity ratio [2] does the source give for O=C(NNC1C2CC3CC(C2)CC1C3)c1ccc(C(F)(F)F)cc1 (stereo not drawn) here?
Answer: > 118

Question: And the CC50 [3]?
Answer: > 296 µM

Question: And the IC50 [4]?
Answer: 2.5 µM

Question: And the IC50 [5]?
Answer: 4.06 µM

Question: And the selectivity ratio [6]?
Answer: > 103

Question: What about the selectivity ratio [7] of the same compound?
Answer: > 72

Question: With O=C(NCC12CC3CC(CC(C3)C1)C2)c1ccc(Br)cc1 as the compound, how does the selectivity ratio [2] read?
Answer: 136

Question: What about the CC50 [1] of the same compound?
Answer: 238 µM

Question: What about the IC50 [4] of the same compound?
Answer: 1.75 µM

Question: What about the selectivity ratio [6] of the same compound?
Answer: 28

Question: With O=C(NC12CC3CC(CC(C3)C1)C2)c1ccc(C(F)(F)F)cc1 as the compound, how does the selectivity ratio [2] read?
Answer: > 628

Question: What about the CC50 [1] of the same compound?
Answer: > 309 µM

Question: What about the IC50 [4] of the same compound?
Answer: 0.492 µM

Question: And the IC50 [5]?
Answer: 0.928 µM

Question: And the selectivity ratio [6]?
Answer: > 2320

Question: What about the selectivity ratio [7] of the same compound?
Answer: > 333

Question: For CCC12CC3CC(C1)CC(C(=O)NNC(=O)c1ccc(C(F)(F)F)cc1)(C3)C2, which CC50 [3] is on record?
Answer: 47 µM

Question: What about the selectivity ratio [6] of the same compound?
Answer: 3.75

Question: For O=C(NC1C2CC3CC(C2)CC1C3)c1ccc(Br)cc1 (stereo not drawn), which selectivity ratio [2] is on record?
Answer: > 61

Question: And the CC50 [1]?
Answer: > 299 µM

Question: And the IC50 [4]?
Answer: 4.9 µM

Question: What about the IC50 [5] of the same compound?
Answer: 11.3 µM

Question: And the selectivity ratio [6]?
Answer: > 98

Question: What about the selectivity ratio [7] of the same compound?
Answer: > 26.5

Question: With O=C(NNC(=O)c1ccc(C(F)(F)F)cc1)NC12CC3CC(CC(C3)C1)C2 as the compound, how does the CC50 [1] read?
Answer: 94.3 µM

Question: And the selectivity ratio [6]?
Answer: 2.6

Question: With O=C(NC1C2CC3CC(C2)CC1C3)c1ccc(C(F)(F)F)cc1 (stereo not drawn) as the compound, how does the selectivity ratio [2] read?
Answer: > 543

Question: And the CC50 [1]?
Answer: > 309 µM

Question: What about the IC50 [4] of the same compound?
Answer: 0.569 µM

Question: And the IC50 [5]?
Answer: 0.96 µM

Question: And the selectivity ratio [6]?
Answer: > 1430

Question: And the selectivity ratio [7]?
Answer: > 321

Question: What does the source list for O=C(NCC12CC3CC(CC(C3)C1)C2)c1ccc(C(F)(F)F)cc1?
Answer: CC50 [1]: > 296 µM; IC50 [5]: 1.24 µM; selectivity ratio [6]: > 1100; selectivity ratio [7]: > 239

Question: For CCC12CC3CC(C1)CC(NNC(=O)c1ccc(C(F)(F)F)cc1)(C3)C2, which CC50 [3] is on record?
Answer: 2.5 µM

Question: And the selectivity ratio [6]?
Answer: 1.5

Question: With CC12CC3CC(C)(C1)CC(C(=O)NNC(=O)c1ccc(C(F)(F)F)cc1)(C3)C2 as the compound, how does the CC50 [3] read?
Answer: > 254 µM

Question: And the selectivity ratio [6]?
Answer: > 8.2

Question: Which CC50 [3] does the source give for O=C(NN=C1C2CC3CC(C2)CC1C3)c1ccc(C(F)(F)F)cc1 here?
Answer: > 297 µM

Question: What about the selectivity ratio [6] of the same compound?
Answer: > 1.5

Question: With CN(C(=O)c1ccc(C(F)(F)F)cc1)C12CC3CC(CC(C3)C1)C2 as the compound, how does the selectivity ratio [2] read?
Answer: > 48

Question: What about the CC50 [1] of the same compound?
Answer: > 296 µM

Question: What about the IC50 [4] of the same compound?
Answer: 6.17 µM

Question: What about the IC50 [5] of the same compound?
Answer: 32.9 µM

Question: And the selectivity ratio [6]?
Answer: > 61

Question: And the selectivity ratio [7]?
Answer: > 9

Question: What does the source list for CCC12CC3CC(C1)CC(NC(=O)c1ccc(C(F)(F)F)cc1)(C3)C2?
Answer: selectivity ratio [2]: > 25; CC50 [1]: > 280 µM; IC50 [4]: 11.1 µM; IC50 [5]: 11.1 µM; selectivity ratio [6]: > 68; selectivity ratio [7]: > 25

Question: Which results are given for CC(NNC(=O)c1ccc(C(F)(F)F)cc1)C12CC3CC(CC(C3)C1)C2 (racemic)?
Answer: CC50 [3]: 14 µM; selectivity ratio [6]: 27

Question: For O=C(NN1C(=O)[C@@H]2[C@@H]3C=C[C@@H]([C@H]4C[C@@H]34)[C@@H]2C1=O)c1ccc(C(F)(F)F)cc1 [TECOVIRIMAT], which selectivity ratio [2] is on record?
Answer: > 33000

Question: What about the CC50 [1] of the same compound?
Answer: > 266 µM

Question: What about the IC50 [4] of the same compound?
Answer: 0.00806 µM

Question: And the IC50 [5]?
Answer: 0.00532 µM

Question: What about the selectivity ratio [6] of the same compound?
Answer: > 100000

Question: What about the selectivity ratio [7] of the same compound?
Answer: > 50000
